According to ChEMBL document CHEMBL1141640, “Cyclic guanidines as dual 5-HT5A/5-HT7 receptor ligands: optimising brain penetration” (Bioorg Med Chem Lett, 2008):

What was measured:
[1] = target: T1, 5-hydroxytryptamine receptor 1D (Homo sapiens, UniProt P28221); assay: Binding affinity to 5HT1D receptor
[2] = Selectivity for human 5HT5A receptor over 5HT2A receptor
[3] = Selectivity for human 5HT5A receptor over 5HT3 receptor
[4] = Dissociation constant, pKa of the compound; format: physicochemical
[5] = Distribution coefficient, log D of the compound; format: physicochemical; conditions: octanol/water
Method in brief: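 Lipophilicity reported as log D at pH 7.4 (log D7.4), measured alongside the guanidine pKa.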

[6] = target: T2, 5-hydroxytryptamine receptor 1A (Homo sapiens, UniProt P08908); assay: Binding affinity to 5HT1A receptor
T2 sequence (P08908 whole entry): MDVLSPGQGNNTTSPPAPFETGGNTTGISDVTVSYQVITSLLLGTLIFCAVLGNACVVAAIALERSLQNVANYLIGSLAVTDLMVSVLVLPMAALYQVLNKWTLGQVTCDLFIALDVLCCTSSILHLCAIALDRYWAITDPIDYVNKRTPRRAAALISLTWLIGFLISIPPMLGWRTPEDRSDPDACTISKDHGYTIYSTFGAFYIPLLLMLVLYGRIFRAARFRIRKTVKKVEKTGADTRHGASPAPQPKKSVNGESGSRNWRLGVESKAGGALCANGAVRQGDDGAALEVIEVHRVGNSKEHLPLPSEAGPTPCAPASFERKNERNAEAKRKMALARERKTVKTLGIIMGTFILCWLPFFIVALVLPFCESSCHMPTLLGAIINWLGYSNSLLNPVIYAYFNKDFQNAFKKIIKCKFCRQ

[7] = target: T3, 5-hydroxytryptamine receptor 5A (Homo sapiens, UniProt P47898); assay: Binding affinity to human 5HT5A receptor
T3 sequence (P47898 whole entry): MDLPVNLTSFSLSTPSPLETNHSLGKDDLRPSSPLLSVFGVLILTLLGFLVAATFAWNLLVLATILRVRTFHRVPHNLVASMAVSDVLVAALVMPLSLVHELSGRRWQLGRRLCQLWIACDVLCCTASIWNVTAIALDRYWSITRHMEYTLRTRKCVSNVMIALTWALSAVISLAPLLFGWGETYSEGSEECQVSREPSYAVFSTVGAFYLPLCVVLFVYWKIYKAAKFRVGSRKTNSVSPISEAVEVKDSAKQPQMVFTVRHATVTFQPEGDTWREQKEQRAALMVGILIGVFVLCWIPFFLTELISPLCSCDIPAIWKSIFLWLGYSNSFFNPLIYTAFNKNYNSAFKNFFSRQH

[8] = target: 5-hydroxytryptamine receptor 7 (Homo sapiens, UniProt P34969); assay: Binding affinity to human 5HT7 receptor
5-hydroxytryptamine receptor 7, sequence (P34969 whole entry): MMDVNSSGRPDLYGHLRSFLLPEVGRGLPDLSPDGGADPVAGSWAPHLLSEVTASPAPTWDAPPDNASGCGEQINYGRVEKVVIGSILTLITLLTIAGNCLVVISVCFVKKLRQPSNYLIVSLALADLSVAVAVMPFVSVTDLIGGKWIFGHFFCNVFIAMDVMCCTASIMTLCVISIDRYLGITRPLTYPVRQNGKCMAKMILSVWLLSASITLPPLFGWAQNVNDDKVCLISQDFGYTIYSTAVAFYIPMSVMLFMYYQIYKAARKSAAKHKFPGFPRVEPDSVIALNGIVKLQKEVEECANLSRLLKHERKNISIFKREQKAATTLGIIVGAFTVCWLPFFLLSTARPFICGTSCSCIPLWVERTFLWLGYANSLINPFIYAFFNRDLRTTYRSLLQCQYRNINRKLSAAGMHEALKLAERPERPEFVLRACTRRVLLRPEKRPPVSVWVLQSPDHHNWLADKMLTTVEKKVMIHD

[9] = target: T4, 5-hydroxytryptamine receptor 2C (Homo sapiens, UniProt P28335); assay: Binding affinity to 5HT2C receptor
T4 sequence (P28335 whole entry): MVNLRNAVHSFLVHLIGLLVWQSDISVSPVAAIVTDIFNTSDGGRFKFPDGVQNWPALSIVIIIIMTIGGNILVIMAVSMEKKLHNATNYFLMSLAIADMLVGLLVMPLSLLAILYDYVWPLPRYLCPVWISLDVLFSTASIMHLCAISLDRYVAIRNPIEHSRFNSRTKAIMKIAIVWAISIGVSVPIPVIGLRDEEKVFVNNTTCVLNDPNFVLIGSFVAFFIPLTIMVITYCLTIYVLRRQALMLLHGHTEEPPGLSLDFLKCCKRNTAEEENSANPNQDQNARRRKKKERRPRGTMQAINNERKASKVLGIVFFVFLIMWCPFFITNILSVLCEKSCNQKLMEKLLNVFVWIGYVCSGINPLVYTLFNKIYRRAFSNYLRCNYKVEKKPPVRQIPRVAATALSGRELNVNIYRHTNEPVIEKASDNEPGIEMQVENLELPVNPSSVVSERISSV

[10] = Selectivity for human 5HT5A receptor over 5HT6 receptor
[11] = target: Histamine H1 receptor (Homo sapiens, UniProt P35367); assay: Binding affinity to histamine H1 receptor
Histamine H1 receptor, sequence (P35367 whole entry): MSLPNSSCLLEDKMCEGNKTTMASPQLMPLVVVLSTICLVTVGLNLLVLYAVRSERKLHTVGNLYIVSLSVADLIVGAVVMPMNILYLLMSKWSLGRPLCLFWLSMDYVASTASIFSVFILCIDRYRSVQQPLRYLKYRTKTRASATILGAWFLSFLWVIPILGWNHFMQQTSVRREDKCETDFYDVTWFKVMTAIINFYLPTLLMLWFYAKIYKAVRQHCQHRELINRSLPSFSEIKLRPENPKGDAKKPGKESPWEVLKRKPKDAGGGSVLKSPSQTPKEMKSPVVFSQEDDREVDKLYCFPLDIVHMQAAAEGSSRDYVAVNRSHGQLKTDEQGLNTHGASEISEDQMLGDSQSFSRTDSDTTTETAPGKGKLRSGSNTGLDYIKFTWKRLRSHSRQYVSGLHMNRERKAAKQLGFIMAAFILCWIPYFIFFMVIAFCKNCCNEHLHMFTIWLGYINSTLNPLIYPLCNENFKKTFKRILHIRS

[12] = Cmax in mouse at 6.6 mg/kg, po; format: ADME, organism-based; parameters: dose 6.6 mg/kg, route oral; conditions: in vivo
[13] = system: Brain; assay: Drug level in mouse brain at 6.6 mg/kg, po; format: ADME, organism-based; parameters: dose 6.6 mg/kg, route oral; conditions: in vivo, read-out: Drug uptake
[14] = Tmax in mouse at 6.6 mg/kg, po; format: ADME, organism-based; parameters: dose 6.6 mg/kg, route oral; conditions: in vivo
[15] = target: T3, 5-hydroxytryptamine receptor 5A; assay: Antagonist activity at human 5HT5A receptor by [35S]GTP-gamma-S binding assay; format: functional; conditions: read-out: pA2 (converted)
Method in brief: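 Functional antagonism at human 5-HT5A receptor measured by [35S]GTPγS binding; potency reported as pA2.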

[16] = Clearance in mouse at 5 mg/kg, iv; format: ADME, organism-based; parameters: dose 5 mg/kg, route intravenous; conditions: in vivo
[17] = Half life in mouse at 5 mg/kg, iv; format: ADME, organism-based; parameters: dose 5 mg/kg, route intravenous; conditions: in vivo
[18] = Volume of distribution at steady state in mouse at 5 mg/kg, iv; format: ADME, organism-based; parameters: dose 5 mg/kg, route intravenous; conditions: in vivo, read-out: Vdss
[19] = Ratio of drug level in brain to plasma in mouse at 6.6 mg/kg, po; format: ADME, organism-based; parameters: dose 6.6 mg/kg, route oral
Method in brief: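 Mouse pharmacokinetic study with a single oral (po) dose of 6.6 mg/kg. Drug levels were measured in brain and in plasma, and the brain/plasma ratio was taken from these.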

[20] = Oral bioavailability in mouse at 6.6 mg/kg; format: ADME, organism-based; conditions: in vivo
[21] = target: T1, 5-hydroxytryptamine receptor 1D; assay: Binding affinity to human 5HT1D receptor
[22] = target: 5-hydroxytryptamine receptor 2A (Homo sapiens, UniProt P28223); assay: Binding affinity to human 5HT2A receptor
5-hydroxytryptamine receptor 2A, sequence (P28223 whole entry): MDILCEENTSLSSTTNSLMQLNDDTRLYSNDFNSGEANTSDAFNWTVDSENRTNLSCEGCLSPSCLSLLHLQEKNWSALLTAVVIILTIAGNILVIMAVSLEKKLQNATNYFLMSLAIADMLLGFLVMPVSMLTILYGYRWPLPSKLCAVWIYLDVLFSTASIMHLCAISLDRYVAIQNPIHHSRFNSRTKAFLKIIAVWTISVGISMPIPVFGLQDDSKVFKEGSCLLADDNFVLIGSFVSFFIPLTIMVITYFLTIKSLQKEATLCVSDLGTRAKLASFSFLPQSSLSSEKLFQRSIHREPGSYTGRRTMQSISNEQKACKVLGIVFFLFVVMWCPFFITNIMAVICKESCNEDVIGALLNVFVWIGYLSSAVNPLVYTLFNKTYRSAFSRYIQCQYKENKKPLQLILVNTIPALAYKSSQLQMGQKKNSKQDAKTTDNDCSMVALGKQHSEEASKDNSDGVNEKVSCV

[23] = target: 5-hydroxytryptamine receptor 5A (Rattus norvegicus, UniProt P35364); assay: Binding affinity to rat 5HT5A receptor
5-hydroxytryptamine receptor 5A (Rattus norvegicus, UniProt P35364), sequence (P35364 whole entry): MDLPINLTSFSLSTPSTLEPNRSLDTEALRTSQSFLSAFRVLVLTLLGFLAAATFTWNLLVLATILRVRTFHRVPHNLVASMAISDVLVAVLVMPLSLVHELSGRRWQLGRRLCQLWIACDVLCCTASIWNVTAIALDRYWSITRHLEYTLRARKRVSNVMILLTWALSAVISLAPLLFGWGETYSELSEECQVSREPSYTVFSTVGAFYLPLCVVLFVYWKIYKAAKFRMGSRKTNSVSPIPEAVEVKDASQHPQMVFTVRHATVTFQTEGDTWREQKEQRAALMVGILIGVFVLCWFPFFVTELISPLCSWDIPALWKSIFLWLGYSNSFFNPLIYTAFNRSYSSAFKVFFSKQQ

[24] = target: T2, 5-hydroxytryptamine receptor 1A; assay: Binding affinity to human 5HT1A receptor
[25] = target: T4, 5-hydroxytryptamine receptor 2C; assay: Binding affinity to human 5HT2C receptor
[26] = target: 5-hydroxytryptamine receptor 6 (Homo sapiens, UniProt P50406); assay: Binding affinity to human 5HT6 receptor
5-hydroxytryptamine receptor 6, sequence (P50406 whole entry): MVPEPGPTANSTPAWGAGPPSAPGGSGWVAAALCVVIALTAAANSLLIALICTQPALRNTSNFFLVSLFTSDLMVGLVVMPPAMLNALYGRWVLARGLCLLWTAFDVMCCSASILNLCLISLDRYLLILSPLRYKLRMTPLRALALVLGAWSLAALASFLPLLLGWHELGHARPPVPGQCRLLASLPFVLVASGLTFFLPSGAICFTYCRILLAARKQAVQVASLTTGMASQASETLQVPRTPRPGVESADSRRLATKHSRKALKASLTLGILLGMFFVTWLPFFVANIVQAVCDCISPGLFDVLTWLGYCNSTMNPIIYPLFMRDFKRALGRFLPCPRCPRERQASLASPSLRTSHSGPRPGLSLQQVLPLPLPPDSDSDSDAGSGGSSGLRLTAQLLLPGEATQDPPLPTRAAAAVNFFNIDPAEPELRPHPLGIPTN

[27] = Cmax in mouse at 10 mg/kg, po; format: ADME, organism-based; parameters: dose 10 mg/kg, route oral; conditions: in vivo
[28] = Tmax in mouse at 10 mg/kg, po; format: ADME, organism-based; parameters: dose 10 mg/kg, route oral; conditions: in vivo
[29] = Oral bioavailability in mouse at 10 mg/kg; format: ADME, organism-based; conditions: in vivo

T1 sequence (P28221 whole entry): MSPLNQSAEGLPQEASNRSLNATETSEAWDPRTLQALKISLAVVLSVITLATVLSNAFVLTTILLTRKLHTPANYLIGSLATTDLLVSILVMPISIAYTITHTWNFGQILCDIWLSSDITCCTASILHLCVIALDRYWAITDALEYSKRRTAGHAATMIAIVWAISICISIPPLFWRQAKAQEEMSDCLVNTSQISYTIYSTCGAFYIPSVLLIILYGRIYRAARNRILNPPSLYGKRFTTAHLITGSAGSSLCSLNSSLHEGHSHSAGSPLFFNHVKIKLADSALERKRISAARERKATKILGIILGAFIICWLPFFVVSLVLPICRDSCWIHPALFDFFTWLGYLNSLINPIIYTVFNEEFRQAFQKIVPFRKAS

Structure (SMILES)	pKa [4]	logD [5]	Ki ([7]; read-out: Ki)	Ki [8]	further results
CC1NC(NCC(F)F)=Nc2c(Cl)ccc(Cl)c21 (configuration not stated)	7.8	3	0.0334 µM	0.366 µM	Ki [1]: > 10 µM; Selectivity ratio [2]: > 30; Selectivity ratio [3]: > 30; Ki [6]: 0.087 µM; Ki [9]: 0.675 µM; Selectivity ratio [10]: > 30
CC1NC(NC2CCCCN(C)C2=O)=Nc2ccccc21 (configuration not stated)	–	-0.1	0.279 µM	–	–
CC(C)Oc1cccc2c1N=C(NCC(F)F)NC2C (configuration not stated)	10.2	0.1	0.0222 µM	0.0042 µM	Ki [1]: 0.082 µM; Selectivity ratio [2]: > 30; Selectivity ratio [3]: > 30; Ki [6]: 0.24 µM; Ki [9]: 2.15 µM; Selectivity ratio [10]: > 30
CCCOCCNC1=Nc2ccccc2C(C)N1 (configuration not stated)	–	0.1	0.241 µM	–	–
CC1NC(NCC(F)F)=Nc2ccc(Cl)c(Cl)c21 (configuration not stated)	8.5	2.7	–	0.0233 µM	Ki [1]: 0.63 µM; Selectivity ratio [2]: > 30; Selectivity ratio [3]: > 30; Ki [6]: 0.124 µM; Ki [11]: 0.0183 µM; Ki [9]: 0.162 µM; Selectivity ratio [10]: > 30
CC1NC(N)=Nc2ccccc21 (configuration not stated)	10.5	-1.4	–	–	–
CC1NC(NCCF)=Nc2ccccc21 (configuration not stated)	–	–	0.397 µM	–	–
C[C@H]1NC(N)=Nc2cccc(Cl)c21	–	–	0.415 µM	–	–
CC1NC(NCC2COc3ccccc3O2)=Nc2ccccc21 (configuration not stated)	–	1	0.037 µM	–	–
C[C@H]1NC(NCC(F)F)=Nc2ccc(Cl)c(Cl)c21	8.5	2.7	0.504 µM	1.7 µM	Ki [1]: > 10 µM; Ki [6]: 0.612 µM; Ki [9]: 0.238 µM
CC1NC(NCC(F)F)=Nc2cccc(Cl)c21 (configuration not stated)	8.9	1.5	–	0.0333 µM	Cmax [12]: 740 ng/mL; Ki [1]: 1.37 µM; Selectivity ratio [2]: > 30; concentration [13]: > 1000 nM; Tmax [14]: 0.25 h; Selectivity ratio [3]: > 30; Kb [15]: 0.0389 µM; clearance [16]: 31 mL/min/kg; half-life [17]: 1.4 h; Ki [6]: 0.085 µM; Vd [18]: 3.6 L/kg; Kp [19]: 4; bioavailability [20]: 36%; Ki [9]: 0.401 µM; Selectivity ratio [10]: > 30
C[C@@H]1NC(NCC(F)F)=Nc2cccc(Cl)c21	–	–	0.0068 µM	0.0248 µM	Ki [21]: 1.44 µM; Ki [22]: 0.491 µM; Ki [23]: 0.0029 µM; Ki [24]: 0.056 µM; Ki [25]: 0.352 µM; Ki [26]: 4.48 µM
CCOCCCNC1=Nc2ccccc2C(C)N1 (configuration not stated)	–	-0.3	0.176 µM	–	–
CC1NC(NCCC2CCCCC2)=Nc2ccccc21 (configuration not stated)	–	1.3	0.124 µM	–	–
CC1NC(NC2CCC2)=Nc2ccccc21 (configuration not stated)	–	-0.6	0.122 µM	–	–
CC1NC(NCC(F)F)=Nc2ccccc21 (configuration not stated)	9.7	-0.2	0.087 µM	–	–
CNC1=Nc2ccccc2C(C)N1 (configuration not stated)	10.6	-0.6	0.103 µM	–	–
CC1NC(NCC2COCCO2)=Nc2ccccc21 (configuration not stated)	–	-0.8	0.096 µM	–	–
CCCNC1=Nc2ccccc2C(C)N1 (configuration not stated)	10.7	-0.8	0.153 µM	–	–
CC1NC(N)=Nc2cccc(Cl)c21 (configuration not stated)	9.9	0	–	–	Cmax [27]: 660 ng/mL; Tmax [28]: 0.75 h; Kb [15]: 0.00316 µM; clearance [16]: 30 mL/min/kg; half-life [17]: 4 h; Vd [18]: 9 L/kg; Ki ([7]; read-out: Log Ki (converted)): 0.00501 µM; bioavailability [29]: 59%
C[C@H]1NC(NCC(F)F)=Nc2cccc(Cl)c21	–	–	1.47 µM	–	–
C[C@@H]1NC(NCC(F)F)=Nc2ccc(Cl)c(Cl)c21	8.5	2.7	0.0018 µM	0.0077 µM	Ki [1]: 0.233 µM; Selectivity ratio [2]: > 30; Selectivity ratio [3]: > 30; Ki [6]: 0.075 µM; Ki [11]: 0.0026 µM; Ki [9]: 0.121 µM; Selectivity ratio [10]: > 30
CCCCNC1=Nc2ccccc2C(C)N1 (configuration not stated)	10.7	-0.3	0.189 µM	–	–
COc1cccc2c1N=C(NCC(F)F)NC2C (configuration not stated)	10.2	-0.5	–	0.0389 µM	Ki [1]: 0.747 µM; Selectivity ratio [2]: > 30; Selectivity ratio [3]: > 30; Ki [6]: 0.053 µM; Ki [9]: 1.66 µM; Selectivity ratio [10]: > 30
CC1NC(NC[C@H]2CCCO2)=Nc2ccccc21 (some centres not stated)	–	-0.6	0.163 µM	–	–
CCNC1=Nc2ccccc2C(C)N1 (configuration not stated)	10.8	-0.9	0.196 µM	–	–
COc1c(Cl)ccc2c1C(C)NC(NCC(F)F)=N2 (configuration not stated)	8.9	1.5	0.0222 µM	0.0176 µM	Ki [1]: 1.81 µM; Selectivity ratio [2]: > 30; Selectivity ratio [3]: > 30; Ki [6]: 0.348 µM; Ki [9]: 0.233 µM; Selectivity ratio [10]: > 30
CC1NC(NCC(F)(F)F)=Nc2ccccc21 (configuration not stated)	9.2	0.5	0.488 µM	–	–
